From ChEMBL document CHEMBL1156948, “Statistical molecular design of a focused salicylidene acylhydrazide library and multivariate QSAR of inhibition of type III secretion in the Gram-negative bacterium Yersinia” (Bioorg Med Chem, 2010) come the findings set out here.

For series [1], the system named is Yersinia pseudotuberculosis. Briefly: Antibacterial activity against Yersinia pseudotuberculosis expressing pIB102 at 50 uM after 23 hrs by broth dilution assay. The series is classed as functional, organism-based. The procedure, abridged: (§1)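 Wild-type pIB102 grown overnight in LB at room temperature, diluted to OD600 = 0.1 in LB with 2.5 mM CaCl2. Compound added from DMSO stock to final 50 and 100 µM. Incubated at 37 °C with absorbance at 595 nm read over 23 h.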

The test system of series [2] is Yersinia pseudotuberculosis YPIII. Briefly: Inhibition of T3S in Yersinia pseudotuberculosis YPIII expressing yopE-luxAB at 200 uM after 3 hrs by luciferase reporter gene assay. In a few lines: (§2)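 Strain YPIII pIB102 (yopE-luxAB) grown overnight at room temperature in BHI with 5 mM EGTA and 20 mM MgCl2 (calcium depletion), adjusted to OD600 0.088–0.095. Compound added from DMSO at 1.56–200 µM final (eight concentrations). Shaken 1 h at room temperature, then 2 h at 37 °C. Decanal added and light emission read immediately. Triplicates, repeated at least three times.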

The test system is the same in series [3]. The series can be described thus: Inhibition of T3S in Yersinia pseudotuberculosis YPIII expressing yopE-luxAB at 6.25 uM after 3 hrs by luciferase reporter gene assay. The procedure, abridged:
as §2

Series [4] shares this test system. Briefly: Inhibition of T3S in Yersinia pseudotuberculosis YPIII expressing yopE-luxAB at 3.13 uM after 3 hrs by luciferase reporter gene assay. In a few lines:
as §2

Series [5] has the same test system. The series can be described thus: Inhibition of T3S in Yersinia pseudotuberculosis YPIII expressing yopE-luxAB at 25 uM after 3 hrs by luciferase reporter gene assay. In a few lines:
as §2

Series [6] has the same test system. The series can be described thus: Inhibition of T3S in Yersinia pseudotuberculosis YPIII expressing yopE-luxAB at 50 uM after 3 hrs by luciferase reporter gene assay. In a few lines: as §2
Series [7] has the same test system. The series can be described thus: Inhibition of T3S in Yersinia pseudotuberculosis YPIII expressing yopE-luxAB at 100 uM after 3 hrs by luciferase reporter gene assay. In a few lines: as §2
Series [8] is described as follows: Cytotoxicity against human HeLa 229 cells assessed as cell viability at 50 uM after 28 hrs using resazurin staining by fluorescence microscopy. The series is classed as cell-based. As to conditions: read-out: Activity. The procedure, abridged:
(§3)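 HeLa 229 viability measured at 50 and 25 µM using resazurin added 4 h before read-out; cell-free wells with medium plus compound exclude chemical reduction of resazurin. Scored relative to DMSO control, plus microscopic scoring; non-toxic defined as at least 70% viability versus control. Triplicates, repeated at least three times.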

In series [9] the test system is Escherichia coli. The series can be described thus: Antibacterial activity against Escherichia coli DH5[alpha] at 100 uM after 23 hrs by broth dilution assay. Type of series: functional, organism-based. The procedure, abridged: (§4)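 Overnight LB culture of E. coli DH5α grown at 37 °C, diluted to OD600 0.1 in LB with 2.5 mM CaCl2; compound added from DMSO stock to final 50 or 100 µM. Incubated at 37 °C with absorbance at 595 nm followed over 23 h.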

Series [10] has as its system Yersinia pseudotuberculosis YPIII. Briefly: Inhibition of T3S in Yersinia pseudotuberculosis YPIII expressing yopE-luxAB at 12.5 uM after 3 hrs by luciferase reporter gene assay. The procedure, abridged: as §2
The test system of a further series is Chlamydia trachomatis. Briefly: Antibacterial activity against Chlamydia trachomatis infected in human HeLa 229 cells after 35 hrs by fluorescence microscopy. The series is classed as functional. In a few lines:
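HeLa 229 monolayers infected with C. trachomatis serovar L2, MOI 0.3; compounds diluted in RPMI 1640 with 10% FCS, 2 mM L-glutamine, 8 µg/mL gentamicin (DMSO final 1%) added 1 h post-infection at 50, 25, 12.5, 6.25, 3.13 µM. 35 h at 37 °C, 5% CO2; methanol fixation, immunostaining, fluorescence microscopy at 200×. MIC = lowest concentration with no intracellular inclusions; duplicates, ≥3 occasions.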

Series [11] relates to Yersinia pseudotuberculosis YPIII. The series can be described thus: Inhibition of T3S in Yersinia pseudotuberculosis YPIII expressing yopE-luxAB at 1.56 uM after 3 hrs by luciferase reporter gene assay. The procedure, abridged:
as §2

Series [12] in a line: Cytotoxicity against human HeLa 229 cells assessed as cell viability at 25 uM after 28 hrs using resazurin staining by fluorescence microscopy. Type of series: cell-based. Conditions: read-out: Activity. In a few lines: as §3
The subject of series [13] is Escherichia coli. Briefly: Antibacterial activity against Escherichia coli DH5[alpha] at 50 uM after 23 hrs by broth dilution assay. The series is classed as functional, organism-based. In a few lines: as §4
The test system of series [14] is Yersinia pseudotuberculosis. Briefly: Antibacterial activity against Yersinia pseudotuberculosis expressing pIB102 at 100 uM after 23 hrs by broth dilution assay. Type of series: functional, organism-based. In a few lines:
as §1

Structures are written as SMILES. In brackets after ≈: the same amount, converted by molar mass. Activity calls are given as the source filed them.

In the case of `O=C(N/N=C/c1cc(Br)ccc1O)c1ccccc1Cl`, the result (in series [1]; in the series with Escherichia coli [9]; in the series on Escherichia coli [13]; in series [14]) was inactive. The inhibition in series [2] was found to be 61%; in [3], 10%; in [4] it was 10%; in [5] it was 11%; in [6], 38%; in series [7] it was 58%. Moreover, the inhibition came out at 13% in series [10] and 10% in series [11]. Also, the viability at 28 h, 50 µM in [8] was determined as 60%. For the same molecule, inhibition of growth against Chlamydia trachomatis (MIC) required 50 µM (≈ 17.7 µg/mL). For the same molecule, the viability at 28 h, 25 µM in series [12] came out at 77%.
With `O=C(N/N=C/c1ccc(Cl)cc1O)c1ccncc1`, the result (in series [1]; with Escherichia coli [9]; in the series with Escherichia coli [13]; in series [14]) was inactive. The inhibition in series [2] is 95%; in series [3] it was 3%; in series [4], -1%; in series [5], 27%; in [6], 84%; in series [7], 96%. The inhibition amounted to 4% in series [10] and 5% in series [11]. For the same molecule, in [8], the viability at 28 h, 50 µM turned out to be 67%. For the same molecule, the MIC entry with Chlamydia trachomatis is “inactive”. Further, the viability at 28 h, 25 µM in series [12] stood at 72%.
For the molecule `Cc1ccc(C(=O)N/N=C/c2cc(C(C)(C)C)ccc2O)cc1`, the result (in series [1]; in the series on Escherichia coli [9]; in the series on Escherichia coli [13]; in [14]) was inactive. In addition, the inhibition in series [2] is 25%; in series [3] it was 14%; in [4] it was 6%; in series [5] it was 20%; in [6], 17%; in [7], 24%. Further, the inhibition in series [10] worked out at 18%; in series [11], 13%. Moreover, the viability at 28 h, 50 µM in series [8] stood at 79%. In the series on Chlamydia trachomatis, this molecule had an MIC of 50 µM (≈ 15.5 µg/mL). In addition, the viability at 28 h, 25 µM in [12] is 80%.
For the molecule `CC(C)(C)c1ccc(O)c(/C=N/NC(=O)Cc2ccccc2)c1`, the result (in series [1]; in the series with Escherichia coli [9]; in the series on Escherichia coli [13]; in series [14]) was inactive. Besides, the inhibition was 25% in series [2]; 9% in series [3]; 13% in series [4]; 10% in series [5]; 26% in [6]; 20% in series [7]. Moreover, the inhibition in series [10] was determined as 4%; in [11], 9%. Also, in series [8], the viability at 28 h, 50 µM came to 79%. Further, the MIC result in the series with Chlamydia trachomatis is “inactive”. Further, the viability at 28 h, 25 µM in [12] turned out to be 83%.
With `O=C(N/N=C/c1cc(Cl)cc(Cl)c1O)c1ccccc1[N+](=O)[O-]`, the result (in series [1]; in the series with Escherichia coli [9]; in the series on Escherichia coli [13]; in series [14]) was inactive. Besides, the inhibition in series [2] is 92%; in series [3], 8%; in series [4], 16%; in series [5], 18%; in series [6] it was 61%; in series [7], 88%. The inhibition in series [10] is 4%; in series [11] it was -4%.
Consider `COc1ccc(Br)c(C(=O)N/N=C/c2cc([N+](=O)[O-])cc([N+](=O)[O-])c2O)c1`, for which the result (in [1]; with Escherichia coli [9]; in the series with Escherichia coli [13]; in [14]) was inactive. The inhibition in [2] was found to be 25%; in series [3], 13%; in [4], 0%; in series [5] it was 23%; in series [6], 30%; in series [7], 30%. Besides, the inhibition was 12% in series [10] and -7% in series [11].
On to `COc1ccc(Br)c(/C=N/NC(=O)CC#N)c1O`, for which the outcome (in [1]; in the series with Escherichia coli [9]; in the series with Escherichia coli [13]; in series [14]) was inactive. Further, the inhibition was 59% in series [2]; 17% in series [3]; 12% in series [4]; 20% in series [5]; 25% in [6]; 57% in series [7]. In addition, the inhibition was 18% in [10] and -9% in [11].
Regarding `O=C(N/N=C/c1ccc(O)c(O)c1O)c1ccccc1[N+](=O)[O-]`, the result (in series [1]; in the series on Escherichia coli [9]; in the series with Escherichia coli [13]; in [14]) was inactive. Also, the inhibition in [2] stood at 96%; in [3], 16%; in [4] it was 5%; in series [5], 22%; in series [6] it was 36%; in [7] it was 74%. Besides, the inhibition in [10] was 20%; in [11], -8%.
Take `COc1cccc(/C=N/NC(=O)c2ccccc2[N+](=O)[O-])c1O`: the outcome (in [1]; in the series on Escherichia coli [9]; in the series on Escherichia coli [13]; in series [14]) was inactive. The inhibition in [2] amounted to 94%; in [3], 14%; in series [4], 19%; in series [5], 19%; in series [6], 32%; in series [7], 68%. The values for the inhibition in [10] and in series [11] were 12% and -5%, respectively.
Consider `O=C(CC12CC3CC(CC(C3)C1)C2)N/N=C/c1ccc(Cl)cc1O`, for which the result (in series [1]; in the series with Escherichia coli [9]; in the series on Escherichia coli [13]; in [14]) was inactive. In addition, the inhibition in series [2] came to 29%; in series [3], 18%; in series [4] it was 7%; in series [5], 25%; in [6], 32%; in [7], 26%. The inhibition stood at 19% in series [10] and 0% in series [11].
Turning to `COc1cc(Br)cc(/C=N/NC(=O)CCc2ccc(O)cc2)c1O`, the outcome (in series [1]; in the series with Escherichia coli [9]; in the series with Escherichia coli [13]; in series [14]) was inactive. Moreover, the inhibition in series [2] was found to be 52%; in series [3], 9%; in [4], 3%; in [5] it was 18%; in series [6], 23%; in series [7], 36%. For the same molecule, the inhibition in [10] was 11%; in series [11], -10%.
In the case of `COc1cccc(C(=O)N/N=C/c2cc(OC)cc(OC)c2O)c1`, the outcome (in series [1]; in the series on Escherichia coli [9]; with Escherichia coli [13]; in series [14]) was inactive. Also, the inhibition in series [2] turned out to be 76%; in series [3], 9%; in [4], 4%; in [5], 20%; in series [6], 43%; in [7] it was 63%. For the same molecule, the inhibition in series [10] was 13%; in series [11], -7%.
